Source: PubChem BioAssay
N-glyco inh: N-linked glycosylation inhibition | D54 ERlucT glycosylation luciferase reporter, 24 h; percent of 100 nM tunicamycin response | reporter increase, % at 12.5 µM | 360,000 tested, 0.23% active;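 active = mean luciferase reporter signal, scaled so untreated is 0 and the glycosylation-blocking control 100, at or above a set limit in every replicate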;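 also: luciferase carries N-glycosylation sites so blocking glycosylation raises the light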
RAD52 anneal inh: inhibitors of human RAD52 DNA annealing; P43351; recombinant RAD52 DNA annealing, FRET fluorescence; inhibition, % at 18.7 µM; 360,000 tested, 0.46% active;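 active = every replicate showing at least 50% inhibition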
NSD2 inh: inhibitors of human histone methyltransferase NSD2; NSD2 peptide methylation, AlphaScreen, 120 min; inhibition, % at 12.5 µM; 310,000 tested, 0.54% active; in the data active = inhibition above about 50%
FN deposition inh: fibronectin deposition inhibition | AH1F fibroblasts, Alexa488-fibronectin deposition fluorescence, overnight | inhibition, % at 12.6 µM | 350,000 tested, 0.086% active | AID 743247;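 active = mean inhibition across replicates of 30% or more, regardless of how many single replicates reach that level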
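Schedule: 1 h cell adhesion before compound, then overnight fibronectin incubation; test system: AH1F fibroblast monolayer depositing Alexa488-labelled fibronectin into matrix; quantity: 10000 AH1F cells per well; probe or stimulus: fluorescent fibronectin at 24 nM final; signal: fluorescence, ex 485 nm, em 525 nm; evaluation: percent inhibition as loss of matrix-bound fibronectin fluorescence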
MLL AF4-AF9 inh: inhibitors of human MLL-AF4/AF9 interaction | P42568 | 350,000 tested, 0.47% active | AID 651704 | inhibition, % at 10 µM | AlphaScreen, biotin-AF4 peptide binding to FLAG-AF9;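 active = every replicate reaching a set inhibition limit, whatever the replicate mean, cut at about 25% in these data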
RAD54 inh: RAD54 (human) branch migration inhibition; 360,000 tested, 0.14% active; AID 602329; Q92698; RAD54 Holliday junction branch migration, FAM/BHQ fluorescence; inhibition, % at 10.4 µM;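 active = mean normalized replicate activity at least 40 and at least half of replicates scoring 40 or more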;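 also: inhibitors cause a drop in the FAM fluorescence signal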
Target sequence (Q92698 whole entry, looked up): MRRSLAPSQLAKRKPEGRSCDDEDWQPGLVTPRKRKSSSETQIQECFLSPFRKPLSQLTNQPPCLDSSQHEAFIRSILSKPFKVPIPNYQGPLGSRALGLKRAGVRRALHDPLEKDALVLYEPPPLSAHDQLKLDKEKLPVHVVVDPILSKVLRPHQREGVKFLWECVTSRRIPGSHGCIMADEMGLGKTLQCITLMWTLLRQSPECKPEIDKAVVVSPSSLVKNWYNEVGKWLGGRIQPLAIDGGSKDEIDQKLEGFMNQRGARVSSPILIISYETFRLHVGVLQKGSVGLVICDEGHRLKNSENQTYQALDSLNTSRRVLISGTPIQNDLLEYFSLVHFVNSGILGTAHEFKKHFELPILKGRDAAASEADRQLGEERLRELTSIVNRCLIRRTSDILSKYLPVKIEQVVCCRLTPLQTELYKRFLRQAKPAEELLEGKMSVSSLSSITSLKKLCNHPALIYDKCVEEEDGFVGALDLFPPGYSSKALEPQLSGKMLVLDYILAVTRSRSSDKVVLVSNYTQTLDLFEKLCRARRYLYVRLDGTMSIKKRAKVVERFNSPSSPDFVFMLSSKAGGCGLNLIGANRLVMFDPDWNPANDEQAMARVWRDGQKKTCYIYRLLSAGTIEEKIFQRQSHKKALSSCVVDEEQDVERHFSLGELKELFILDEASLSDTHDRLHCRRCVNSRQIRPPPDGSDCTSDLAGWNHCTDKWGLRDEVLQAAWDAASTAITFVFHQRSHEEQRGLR
Hits are given with their value; . = inactive; / = no result given; ! = not confirmed by another sample. Shown are actives, neighbours in structure and some others; about 1.2% of the full set was active somewhere.

SMILES	N-glyco inh	RAD52 anneal inh	NSD2 inh	FN deposition inh	MLL AF4-AF9 inh	RAD54 inh
N#CC1C(=O)c2ccccc2C1c1ccccc1 (centres undefined)	.	.	.	38	.	/
Cc1noc(C)c1NC(=O)Nc1ccc2c(c1)C(=O)N([C@@H](C)CO)C[C@H](C)[C@@H](CN(C)S(=O)(=O)c1c(C)noc1C)OCCCC[C@@H](C)O2	/	.	/	/	.	.
COc1ccc2c3c(n(C)c2c1)[C@@H](CO)N(Cc1ccncc1)CC31CCN(C(=O)C2CCCCC2)CC1	/	.	/	/	.	/
CN(C)CCN1C(=O)c2cccc3cc([N+](=O)[O-])cc(c23)C1=O	43.2	.	.	.	.	/
COc1cc2c(cc1OC)C(=O)N1[C@H]3c4cc(C)ccc4OC[C@@H]3[C@H](c3ccccc3)[C@]1(C)C(=O)N2	52.0	.	/	.	.	.
COc1ccc(NC(=O)N2[C@@H]3CNC[C@H]2C3c2ccc(-c3ccccc3C)cc2)cc1 (some centres undefined)	/	64.2!	/	.	.	/
NC(=O)CC(NC(=O)Cc1ccc(Br)cc1)c1ccc(NC2CCCCCCC2)c([N+](=O)[O-])c1 (centres undefined)	.	.	/	.	.	.
Cc1cccc(-c2cc3nc(C)cc(NCCCN(C)C)n3n2)c1	.	/	.	/	/	.
COc1cccc(-c2ccc(C3[C@H]4CNC[C@@H]3N4C(=O)Nc3ccc4c(c3)OCO4)cc2)c1 (some centres undefined)	/	71.3	/	.	.	/
COc1ccc(Nc2cc(C)nc3ccccc23)cc1	.	.	.	/	.	.
Cc1cc(C(=O)Nc2ccc3c(c2)C(=O)N(C)[C@@H]2CC[C@@H](CC(=O)N[C@@H](C)c4ccccc4)O[C@@H]2CO3)no1	/	.	/	.	.	.
COCC(C)n1c(SCc2nc(N)nc(Nc3ccccc3C)n2)nc2ccccc2c1=O (centres undefined)	.	/	.	33	/	.
CC(C)CC#Cc1ccc2c(c1)O[C@@H](CN(C)C(=O)Cc1ccccn1)[C@@H](C)CN([C@H](C)CO)S2(=O)=O	/	.	/	.	.	.
C#CCOCCOCCOCCNc1nc(N2CCN(C(=O)C([C@@H](C)O)n3cc([C@@H](N)CCCCN)nn3)CC2)nc(N2CCN(C(=O)[C@H](CCC(=O)O)n3cc([C@@H](N)[C@H](C)CC)nn3)CC2)n1 (some centres undefined)	.	.	/	.	.	.
CCOc1c(Br)cc(CNc2ccc(N3CCN(C(C)=O)CC3)cc2)cc1OC	.	.	.	.	26.8	.
Cc1ccc(S(=O)(=O)N[C@H]2CC[C@@H](CCNC(=O)C3CCC3)O[C@H]2CO)cc1	/	.	/	/	.	.
CN(C)C(=O)c1ccc(-c2ccc([C@H]3[C@H]4CN(S(C)(=O)=O)CCCCN4[C@H]3CO)cc2)cc1	/	.	/	/	34.2	.
COc1ccc2c3c(n(C)c2c1)[C@H](CO)N(Cc1ccccc1F)CC31CCN(C(=O)C2CCC2)CC1	/	.	/	/	/	/
C[C@@H]1CCCCO[C@H](CN(C)C(=O)c2ccccc2)[C@H](C)CN([C@@H](C)CO)C(=O)c2cc(NS(=O)(=O)c3cn(C)cn3)ccc2O1	/	.	/	.	.	.
COc1ccccc1-c1c(C#N)c(N)nc2c1CCc1ccccc1-2	32.0	/	.	.	/	/
CC1=CC(C)[C@H](/C=N/n2c(=O)[nH]c3c([nH]c4ccc(C)cc43)c2=O)C(C)C1 (some centres undefined)	60	.	.	.	.	/
COc1ccsc1S(=O)(=O)Nc1ccc(C(O)(C(F)(F)F)C(F)(F)F)cc1	/	/	.	/	/	/
C[C@H]1CN([C@@H](C)CO)C(=O)Cc2cc(NS(=O)(=O)c3cccs3)ccc2O[C@H]1CN(C)S(=O)(=O)c1ccc(Cl)cc1	/	.	/	/	.	/
COc1ccc(OC)c(NC(=O)CN2C(=O)COc3ccc(S(=O)(=O)N4CCCC4)cc32)c1	.	.	.	.	34.7	.
Cc1cccc(N2CCN(S(=O)(=O)c3ccc(-c4ccc(=O)[nH]n4)o3)CC2)c1C	39.8	.	.	.	.	.
SMILES	N-glyco inh	RAD52 anneal inh	NSD2 inh	FN deposition inh	MLL AF4-AF9 inh	RAD54 inh
Cc1noc(C)c1NC(=O)N(C)C[C@H]1OCCCC[C@H](C)Oc2ccc(NS(=O)(=O)c3ccc(Cl)cc3)cc2C(=O)N([C@H](C)CO)C[C@@H]1C	/	.	/	.	.	.
C/C(=N\NC(=O)c1cc2ccccc2cc1O)c1ccc(C)o1	.	.	.	.	.	.
COc1ccc(NC(=O)c2ccc(Cl)c(NC(=O)c3cccnc3)c2)cc1	/	/	.	/	/	/
COc1ccc(Oc2ccc(/C=C/C(=O)c3cccc(OC)c3)cc2[N+](=O)[O-])cc1	49.6	.	.	.	.	.
CCc1cccc(NC(=O)C2CCN(S(=O)(=O)c3ccc4[nH]c(=O)ccc4c3)CC2)c1	.	.	/	.	40	.
C(=N\N1CCN(Cc2ccccc2)CC1)/c1ccc(-c2ccccc2)cc1	.	.	.	.	.	.
CN(C)C(=O)[C@@H]1[C@@H](CO)[C@@H]2Cn3c(ccc(C4=CCCCC4)c3=O)[C@H]1N2C	/	72.1	/	/	.	.
CCCC(=O)NC(NC(=S)Nc1ccc(N=Nc2ccccc2)cc1)C(Cl)(Cl)Cl (centres undefined)	30.3	.	.	.	.	.
COC(=O)c1ccc(N2CCN(C)CC2)c(NC(=O)c2sc3ccccc3c2Cl)c1	.	.	.	.	26.2	.
